Experimental data of several laboratories.
Compare with care: the assays were run in different laboratories.
Matrix: plasma
Route: intravenous

The Vd of `CCCC[C@@H]1NC(=O)[C@H](Cc2ccc(O)cc2)NC(=O)[C@@H]2CCCN2C(=O)[C@H](CC(=O)O)NC(=O)[C@H](C)NC(=O)[C@H](Cc2ccccc2)NC(=O)[C@@H]2CSCCC(=O)N3CN(CN(C3)C(=O)CCSC[C@@H](C(=O)N[C@@H](CNC(=O)CCOCCOCCOCCOCCOCCOCCOCCOCCOCCOCCOCCOCCn3cc(CCC(=O)NCCC(=O)N(C)CC(=O)N(C)CC(=O)N(C)CC(=O)N(C)CC(=O)N(C)CC(=O)N(C)CC(=O)N(C)CC(=O)N(C)CC(=O)N(C)CC(=O)N(C)CC(=O)N[C@H]4CSCCC(=O)N5CN6CN(C5)C(=O)CCSC[C@H](NC(=O)[C@@H](CC(=O)O)NC(=O)[C@H](Cc5cccc7ccccc57)NC(=O)[C@@H]5CCCN5C4=O)C(=O)N[C@@H](CCSC)C(=O)N[C@@H](CCCCNC(=N)N)C(=O)N[C@@H](CC(=O)O)C(=O)N[C@@H](Cc4c[nH]c5ccccc45)C(=O)N[C@@H](CO)C(=O)N[C@@H]([C@@H](C)O)C(=O)N4CCC[C@H]4C(=O)N4C[C@H](O)C[C@H]4C(=O)N[C@@H](Cc4c[nH]c5ccccc45)C(=O)N[C@H](C(N)=O)CSCCC6=O)nn3)C(N)=O)NC1=O)C(=O)CCSC[C@H](NC(C)=O)C(=O)N[C@@H](CC(C)(C)C)C(=O)N1CCC[C@H]1C(=O)N[C@@H](CCC(=O)O)C(=O)N[C@H](C)C(=O)N1CCC[C@H]1C(=O)N[C@@H](Cc1ccc(O)cc1)C(=O)N2` is reported as 0.46 L/kg (rat; 2 mg/kg).
For `CCc1cc(OC)c2nccc(N3CCc4c(cc(Cn5ccnc5)cc4-c4cn(C)nc4C(F)(F)F)C3=O)c2c1`, the Vd was 3.1 L/kg (male Sprague-Dawley rat; 3 mg/kg).
With `Oc1c(Br)cc(Cl)c2cccnc12` the Vd was 21.3 L/kg (Sprague-Dawley rat; 2 mg/kg).
`Oc1cc(O)cc(-c2cc3ccc(O)cc3o2)c1` gave a Vd of 0.393 L/kg (male rat; 5 mg/kg).
`CCOC(=O)[C@@]12C[C@@H]1[C@@H](n1ccc3c(NC)nc(C#Cc4ccc(Cl)s4)nc31)[C@H](O)[C@@H]2O` has a Vd of 33.8 L/kg (male Sprague-Dawley rat; 0.5 mg/kg).
The Vd of `C[C@]12CC[C@H](n3ccnc3)CC1=CC[C@@H]1[C@@H]2CC[C@]2(C)C(n3cnc4ccccc43)=CC[C@@H]12` is reported as ~6 L/kg (Sprague-Dawley rat; 1 mg/kg).
`O=C(c1cc(Cc2n[nH]c(=O)c3ccccc23)ccc1F)N1CCN(C(=O)C2CC2)CC1` gave a Vd of 0.201 L (female Sprague-Dawley rat).
With `CCCC[C@@H]1NC(=O)[C@H](Cc2ccc(O)cc2)NC(=O)[C@@H]2CCCN2C(=O)[C@H](CC(=O)O)NC(=O)[C@H](C)NC(=O)[C@H](Cc2ccccc2)NC(=O)[C@@H]2CSCCC(=O)N3CN(CN(C3)C(=O)CCSC[C@@H](C(=O)N[C@@H](C)C(N)=O)NC1=O)C(=O)CCSC[C@H](NC(C)=O)C(=O)N[C@@H](CC(C)(C)C)C(=O)N1CCC[C@H]1C(=O)N[C@@H](CCC(=O)O)C(=O)N[C@H](CCCCNC(=O)CCc1cn(CCOCCOCCOCCOCCOCCC(=O)N[C@H]3CSCCC(=O)N4CN5CN(C4)C(=O)CCSC[C@H](NC(=O)[C@@H](CC(=O)O)NC(=O)[C@H](Cc4cccc6ccccc46)NC(=O)[C@@H]4CCCN4C3=O)C(=O)N[C@@H](CCSC)C(=O)N[C@@H](CCCCNC(=N)N)C(=O)N[C@@H](CC(=O)O)C(=O)N[C@@H](Cc3c[nH]c4ccccc34)C(=O)N[C@@H](CO)C(=O)N[C@@H]([C@@H](C)O)C(=O)N3CCC[C@H]3C(=O)N3C[C@H](O)C[C@H]3C(=O)N[C@@H](Cc3c[nH]c4ccccc34)C(=O)N[C@H](C(N)=O)CSCCC5=O)nn1)C(=O)N1CCC[C@H]1C(=O)N[C@@H](Cc1ccc(O)cc1)C(=O)N2` the Vd was 1 L/kg (rat; 2 mg/kg).
`Cc1noc(-c2cc3cc(-c4nc(C(=O)NCc5ccncc5)[nH]c4C)ccc3[nH]2)n1` has a Vd of 1.5 L/kg (Sprague-Dawley rat; 1 mg/kg).
`COc1ccc2c(Cc3ccccc3F)c3n(c(=O)c2c1OC)CCc1cc2c(cc1-3)OCO2` has a Vd of 0.32 L/kg (rat; 5 mg/kg).
`C#Cc1cnc2nc(O)n(C(CC)CC)c2n1` gave a Vd of 0.8 L/kg (Sprague-Dawley rat; 1 mg/kg).
`COc1cc(F)ccc1-c1ncnc(Nc2cccc(CS(N)(=O)=O)c2)n1` has a Vd of 1.4 L/kg (male Wistar rat).
